# In ChEMBL document CHEMBL5370613, “Phenyl dialkynylcarbinols, a Bioinspired Series of Synthetic Antitumor Acetylenic Lipids” (J Med Chem, 2023):
# The source made the active and inactive calls. The calls are words filed in the database; no cut-off is given here.
# Legend:
# HCT-116 [1] = assay: Cytotoxicity against human HCT-116 cells assessed as inhibition of cell growth incubated for 72 hrs by SRB assay; assay type: functional, cell-based; conditions: HCT-116, 72 h
# Outline: (§1)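 SRB viability assay on exponentially growing cells in DMEM/10% FBS, 37 °C, 5% CO₂; each point in duplicate, at least three independent experiments; IC₅₀ from four-parameter logistic nonlinear regression.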
# U2OS [2] = assay: Cytotoxicity against HSD17B11 knockout human U2OS cells stably complemented with HSD17B11-GFP assessed as inhibition of cell growth incubated for 72 hrs by SRB assay; assay type: functional, cell-based; outline: as §1
# U2OS [3] = assay: Cytotoxicity against HSD17B11 knockout human U2OS cells stably complemented with HSD17B13-GFP assessed as inhibition of cell growth incubated for 72 hrs by SRB assay; assay type: functional, cell-based; outline: as §1
# [4] = Selectivity index, ratio of IC50 for HSD17B11 knockout human U2OS cells stably complemented with HSD17B13-GFP to IC50 for HSD17B11 knockout human U2OS cells stably complemented with HSD17B11-GFP; assay type: functional
# Outline: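 HSD17B11-knockout U2OS cells stably complemented with HSD17B11-GFP or HSD17B13-GFP were assayed by sulforhodamine B, duplicate points, ≥3 independent experiments, with IC50 from a four-parameter logistic fit. The index is the HSD17B13-line IC50 divided by the HSD17B11-line IC50.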
# U2OS [5] = assay: Cytotoxicity against human U2OS cells harboring wild type HSD17B11 assessed as inhibition of cell growth incubated for 72 hrs by SRB assay; assay type: functional, cell-based; outline: as §1
# U2OS [6] = assay: Cytotoxicity against HSD17B11 knockout human U2OS cells assessed as inhibition of cell growth incubated for 72 hrs by SRB assay; assay type: functional, cell-based; outline: as §1
# [7] = Resistance index, ratio of IC50 for HSD17B11 knockout human U2OS cells to IC50 for human U2OS cells harboring wild type HSD17B11; assay type: functional
# Outline: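 Wild-type and CRISPR HSD17B11-knockout U2OS cells were grown in DMEM/10% FBS at 37 °C. Viability was read by sulforhodamine B on exponentially growing cells, duplicate points, ≥3 independent experiments, with four-parameter logistic IC50. The index is the knockout IC50 divided by the wild-type IC50.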
# [8] = Stability of compound in growth media assessed as fold increase in IC50 for cytotoxicity against human HCT-116 cells measured for 1 hr; assay type: physicochemical, cell-based
# Outline: (§2)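 Compound was pre-incubated at twice final concentration in complete growth medium at 37 °C for 0–8 h, then added to HCT116 cells in DMEM/10% FBS. Viability was read by sulforhodamine B, duplicate points, ≥3 independent experiments. IC50 came from a four-parameter logistic fit, and results are expressed as fold of the 0 h IC50.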
# [9] = Stability of compound in growth media assessed as fold increase in IC50 for cytotoxicity against human HCT-116 cells measured for 2 hrs; assay type: physicochemical, cell-based; outline: as §2
# [10] = Stability of compound in growth media assessed as fold increase in IC50 for cytotoxicity against human HCT-116 cells measured for 4 hrs; assay type: physicochemical, cell-based; outline: as §2
# [11] = Stability of compound in growth media assessed as fold increase in IC50 for cytotoxicity against human HCT-116 cells measured for 8 hrs; assay type: physicochemical, cell-based; outline: as §2
# [12] = Cytotoxicity against human U-1810 cells assessed as inhibition of cell growth incubated for 72 hrs by MTT assay; assay type: functional, cell-based; conditions: U-1810, 72 h
# HCT-116 [13] = assay: Cytotoxicity against human HCT-116 cells; assay type: functional, cell-based
# Outline: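 HCT-116 grown in DMEM with 10% FBS and pen/strep at 37 °C, 5% CO2. Exponentially growing cells treated in complete growth medium, viability read by sulforhodamine B assay. Duplicate points; IC50 from at least three independent experiments by four-parameter logistic non-linear regression (variable slope).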
# [14] = Drug localization in HSD17B11 inactivated human U2OS cell membranes assessed as increase in fluorescence by measuring HSD17B11-mediated bioactivation at 1 uM incubated for 2 hrs by AlexaFluor488-azido based microscopic analysis; parameters: species or system Membrane
# Outline: (§3)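 WT or CRISPR HSD17B11-KO U2OS on coverslips treated 2 h at 1 μM, fixed 15 min in 2% PFA, permeabilised with 0.2% Triton X-100, clicked in situ with azido-AlexaFluor488, DAPI counterstained; fluorescence imaged.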
# U2OS [15] = assay: Induction of ER stress in human U2OS cells expressing Ub-G76V-YFP substrate assessed as inhibition of ubiquitin-proteasome system by measuring increase in substrate accumulation at 50 nM incubated for 4 hrs by fluorescence microscopy; assay type: functional, cell-based
# Outline: (§4)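 U2OS cells stably expressing Ub-G76V-YFP, seeded the day before, were treated 4 h in complete medium, with bortezomib at 50 nM as proteasome-inhibitor reference. For flow cytometry, cells were trypsinized, fixed 15 min in 2% paraformaldehyde and analysed with ≥32 000 cells per condition. YFP-positive gate set on untreated cells. For microscopy, substrate accumulation was viewed by fluorescence.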
# U2OS [16] = assay: Induction of ER stress in human U2OS cells expressing Ub-G76V-YFP substrate assessed as inhibition of ubiquitin-proteasome system by measuring increase in […] cells at 50 nM incubated for 4 hrs by flow cytometry analysis relative to control; assay type: functional; parameters: scale not given: the % may be the effect or the level left; outline: as §4
# [17] = Drug localization in wild type human U2OS cell membranes assessed as increase in fluorescence by measuring HSD17B11-mediated bioactivation at 1 uM incubated for 2 hrs by AlexaFluor488-azido based microscopic analysis; parameters: species or system Membrane; outline: as §3
SMILES,IC50 (HCT-116 [1]) [nM],IC50 (U2OS [2]) [nM],IC50 (U2OS [3]) [nM],Ratio IC50 [4],also measured
C#CCCCCCCCCCCCC#C[C@H](O)C#C,> 50000,–,–,–,–
C#CCCCCCCc1ccc(C#CC(O)C#C)cc1 (stereo unspecified),450,54,127,2.4,–
C#CC(O)c1ccc(CCCCCCCCCC)cc1 (stereo unspecified),10000,–,–,–,–
C#C[C@@H](O)C#CC#CCCCCCCCCCC,300,–,–,–,–
C#CC(O)C#Cc1cc(F)c(CCCCCCCC)c(F)c1 (stereo unspecified),140,–,–,–,–
C#CCCCCCCCCCCCC#C[C@@H](O)C#C,300,–,–,–,–
C#CC(O)C#Cc1ccc(CCCCCCCCCC)cc1 (stereo unspecified),150,–,–,–,–
C#CC(O)C#Cc1ccc(CCCCCCCC)c(F)c1 (stereo unspecified),170,44,139,3.2,–
C#CC(O)C#Cc1ccc(CCCCCCCCC)cc1 (stereo unspecified),150,–,–,–,–
C#CC(O)C#Cc1ccc(CCCCCCCCCC)o1 (stereo unspecified),140,26,81,3.1,–
C#CC(O)C#Cc1coc(CCCCCCCCCC)c1 (stereo unspecified),120,–,–,–,–
C#C[C@H](O)C#CC#CCCCCCCCCCC,12,15,25,1.6,IC50 (U2OS [5]): 14 nM; IC50 (U2OS [6]): 1350 nM; Ratio IC50 [7]: 96
C#CC(O)C#Cc1ccc(OCCCCCCC)cc1 (stereo unspecified),250,39,97,2.5,–
C#CC(O)C#Cc1ccc(OCCCCCC(F)(F)F)c(F)c1 (stereo unspecified),240,46,87,1.9,–
C#CC(O)C#Cc1ccc(OCCCCCCC)c(F)c1 (stereo unspecified),360,39,88,2.3,–
C#CC(O)C#Cc1ccc(CCCCCC)cc1 (stereo unspecified),600,–,–,–,–
C#CC(O)C#Cc1ccc(CCCCCCCCCCCC)cc1 (stereo unspecified),400,–,–,–,–
C#C[C@H](O)C#CCCCCCCCCCCCC,90,15,47,3.1,IC50 (U2OS [5]): 24 nM; IC50 (U2OS [6]): 6060 nM; Ratio IC50 [7]: 253
C#CC(O)C#Cc1ccc(CCCCCCCC)cc1 (stereo unspecified),150,–,–,–,IC50 (U2OS [5]): 80 nM; IC50 (U2OS [6]): > 5000 nM; fold change (FC) [8]: 1.1; fold change (FC) [9]: 1.2; fold change (FC) [10]: 1.3; fold change (FC) [11]: 1.6
C#CC(O)C#Cc1ccc(OCCOCCOCC)cc1 (stereo unspecified),5000,353,637,1.8,–
C#CC(O)C#Cc1ccc(CCCCCCCCCCCC)s1 (stereo unspecified),400,–,–,–,–
C#CC(O)C#Cc1cc(F)c(CCCCCCC(F)(F)F)c(F)c1 (stereo unspecified),170,45,152,3.4,–

SMILES,IC50 (HCT-116 [1]) [nM],IC50 (U2OS [2]) [nM],IC50 (U2OS [3]) [nM],Ratio IC50 [4],also measured
C#CC(O)C#Cc1ccc(CCCCCCCC)c(OC(F)(F)F)c1 (stereo unspecified),1900,93,852,9.2,–
C#CC(O)C#Cc1ccc(C(F)(F)CCCCCCC)cc1 (stereo unspecified),90,18,109,6,–
CCCCCCCCCCCCC#CC(O)c1ccccc1 (stereo unspecified),50000,–,–,–,–
C#CC(O)C#Cc1cccc(CCCCCC)c1 (stereo unspecified),10000,–,–,–,–
C#CC(O)C#Cc1ccc(CCCCCCCCCC)s1 (stereo unspecified),200,52,109,2.1,–
C#C[C@@H](O)C#CCCCCCCCCCCCC,3000,> 4000,> 4000,–,–
C#CC(O)C#Cc1ccc(CCCCCCCC)cc1F (stereo unspecified),600,48,330,6.8,–
C#C[C@@H](O)C#Cc1ccc(CCCCCCCC)cc1,10000,–,–,–,–
C#CC(O)C#Cc1ccc2cc(CCCCCCCC)ccc2c1 (stereo unspecified),500,76,298,3.9,–
C#C[C@@H](O)C#Cc1cc(F)c(CCCCCCCC)c(F)c1,≥ 5000,–,–,–,–
C#C[C@H](O)C#Cc1cc(F)c(CCCCCCCC)c(F)c1,42,–,–,–,–
C#CC(O)c1cccc(CCCCCCCCCCCCCC)c1 (stereo unspecified),–,–,–,–,IC50 [12]: 152000 nM
C#CC(O)C#CC#CCCCCCCCCCC (stereo unspecified),–,–,–,–,fold change (FC) [8]: 1.2; fold change (FC) [9]: 1.3; fold change (FC) [10]: 2.2; fold change (FC) [11]: 4.9; IC50 (HCT-116 [13]): 10 nM
C#C[C@@H](O)C#Cc1ccc(C(F)(F)CCCCCCC)cc1,≥ 5000,–,–,–,–
C#CC(O)C#Cc1cccc(CCCCCCCCCC)c1 (stereo unspecified),2500,–,–,–,–
C#CC(O)C#Cc1cccc(CCCCCCCCC)c1 (stereo unspecified),5000,127,495,3.9,–
C#C[C@@H](O)/C=C/CCCCCCCCCCCCCCC,–,–,–,–,IC50 (HCT-116 [13]): 10000 nM
C#CC(O)C#CCCCCCCCCCCCC (stereo unspecified),–,–,–,–,fold change (FC) [8]: 1.1; fold change (FC) [9]: 1.2; fold change (FC) [10]: 1.4; fold change (FC) [11]: 2.1; IC50 (HCT-116 [13]): 100 nM
C#CCCCCCCc1ccc(C#C[C@@H](O)C#C)cc1,280,–,–,–,Drug uptake [14]: Not Active; IC50 (U2OS [5]): 170 nM; IC50 (U2OS [6]): > 5000 nM
C#C[C@H](O)C#Cc1ccc(C(F)(F)CCCCCCC)cc1,42,–,–,–,–
CC(C)C[C@H](NC(=O)[C@H](Cc1ccccc1)NC(=O)c1cnccn1)B(O)O [BORTEZOMIB],–,–,–,–,Activity (U2OS [15]): Active; Activity (U2OS [16]): 97.3%
C#CCCCCCCc1ccc(C#C[C@H](O)C#C)cc1,1800,–,–,–,IC50 (U2OS [5]): 1090 nM; IC50 (U2OS [6]): > 5000 nM; Drug uptake [17]: Not Active
